Experiment [1] has as its system Rattus norvegicus. In words: Anti-arthritis activity against adjuvant-induced arthritis in rats after peroral administration. The experiment is classed as functional. The procedure, abridged: (§1)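 Groups of five male Lewis rats, 40–50 days old, given intraplantar injection in right hind paw of 0.6 mg Mycobacterium butyricum in 0.1 mL Bayol 55. Drug given in food from adjuvant day to day 17. Injected and noninjected hind paw volumes measured day 17 against normal controls. ED50 by least-squares curve fitting or Litchfield–Wilcoxon probit.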

The subject of experiment [2] is Mus musculus. In words: Analgesic activity against acetic acid induced writhing test in mouse after peroral administration at 100 mg/kg; IA=Inactive. Also on record: dose 100 mg/kg. It counts as functional, organism-based. The procedure, abridged: (§2)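 Female mice (20–22 g), groups of 10, fasted 7 h; drug given orally 30 min before intraperitoneal injection of 0.2 mL 1% aqueous acetic acid. Stretching/writhing movements counted from minute 5 to 20 after irritant.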
A general note: In writhing tests, fewer writhes than in controls are read as antinociception.

Experiment [3] has as its system Rattus norvegicus. In words: Antiinflammatory activity against carrageenan-induced foot edema after peroral administration in rat. It counts as functional. The note with it: po. The procedure, abridged: (§3)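 Groups of eight male Sprague-Dawley rats (150–180 g) dosed orally at the time of subplantar injection of 0.5 mg carrageenin. Paw volume difference measured before and 5 h after injection. Expressed as ED40, estimated graphically or by Litchfield–Wilcoxon probit analysis.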
In general terms: In the carrageenan paw model, swelling and tenderness develop within hours.

For experiment [4], the system named is Mus musculus. In words: Analgesic activity against acetic acid induced writhing test in mouse after peroral administration. It counts as functional.
The test system of experiment [5] is Mus musculus. Description: Analgesic activity against acetic acid induced writhing test in mouse administered po at 100 mg/kg; IA=Inactive. The experiment is classed as functional, organism-based. Also on record: dose 100 mg/kg. The procedure, abridged: as §2
Experiment [6] deals with Rattus norvegicus. In words: Antiarthritis activity against adjuvant-induced arthritis in rats administered po at 10 mg/kg; IA=Inactive. The experiment is classed as functional, organism-based. The arrangement: dose 10 mg/kg.
The species named for experiment [7] is Rattus norvegicus. In words: Antiarthritis activity against adjuvant-induced arthritis in rats. The experiment is classed as functional. Put shortly:
as §1

A further experiment addresses T1, Cyclooxygenase (Bos taurus, UniProt O62664+O62698).
T1 sequence (O62664 whole entry): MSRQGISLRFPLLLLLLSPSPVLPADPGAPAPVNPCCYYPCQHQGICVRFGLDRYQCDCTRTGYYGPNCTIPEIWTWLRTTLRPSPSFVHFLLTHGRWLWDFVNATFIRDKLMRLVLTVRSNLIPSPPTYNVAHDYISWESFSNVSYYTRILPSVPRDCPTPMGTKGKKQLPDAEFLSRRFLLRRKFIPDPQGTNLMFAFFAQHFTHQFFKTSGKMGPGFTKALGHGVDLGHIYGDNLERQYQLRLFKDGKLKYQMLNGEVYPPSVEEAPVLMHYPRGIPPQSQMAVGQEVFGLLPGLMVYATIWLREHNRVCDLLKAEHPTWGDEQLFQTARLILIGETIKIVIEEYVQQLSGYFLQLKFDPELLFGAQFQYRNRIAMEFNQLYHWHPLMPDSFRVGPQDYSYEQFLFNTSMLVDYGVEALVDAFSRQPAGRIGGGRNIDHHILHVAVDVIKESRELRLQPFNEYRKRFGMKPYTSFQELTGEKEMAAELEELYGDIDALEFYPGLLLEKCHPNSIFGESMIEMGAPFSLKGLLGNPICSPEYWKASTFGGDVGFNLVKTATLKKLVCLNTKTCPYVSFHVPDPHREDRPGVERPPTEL
T1 sequence (O62698 whole entry): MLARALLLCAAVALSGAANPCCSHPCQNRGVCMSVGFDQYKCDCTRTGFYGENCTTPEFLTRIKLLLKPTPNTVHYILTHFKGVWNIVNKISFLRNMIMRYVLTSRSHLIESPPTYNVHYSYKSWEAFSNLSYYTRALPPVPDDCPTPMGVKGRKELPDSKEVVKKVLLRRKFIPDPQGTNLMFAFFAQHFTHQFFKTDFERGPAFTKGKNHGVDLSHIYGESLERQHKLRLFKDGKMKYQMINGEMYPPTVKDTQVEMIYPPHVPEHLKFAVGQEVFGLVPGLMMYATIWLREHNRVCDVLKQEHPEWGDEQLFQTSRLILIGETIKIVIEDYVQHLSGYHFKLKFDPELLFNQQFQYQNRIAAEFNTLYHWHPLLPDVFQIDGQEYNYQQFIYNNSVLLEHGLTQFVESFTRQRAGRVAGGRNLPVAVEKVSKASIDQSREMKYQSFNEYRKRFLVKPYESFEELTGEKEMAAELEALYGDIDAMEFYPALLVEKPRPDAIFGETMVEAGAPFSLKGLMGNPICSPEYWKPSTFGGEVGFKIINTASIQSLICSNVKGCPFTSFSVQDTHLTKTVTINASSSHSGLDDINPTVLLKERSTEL
Description: Inhibition of bovine Prostaglandin G/H synthase in seminal vesicle microsomes in vitro.

The test system of experiment [8] is Rattus norvegicus. In words: Antiinflammatory activity against carrageenan-induced foot edema in rat after peroral administration. The experiment is classed as functional. The note with it: po. Put shortly: as §3
Experiment [9] has as its target T2, Polyunsaturated fatty acid 5-lipoxygenase (Rattus norvegicus, UniProt P12527).
T2 sequence (P12527 whole entry): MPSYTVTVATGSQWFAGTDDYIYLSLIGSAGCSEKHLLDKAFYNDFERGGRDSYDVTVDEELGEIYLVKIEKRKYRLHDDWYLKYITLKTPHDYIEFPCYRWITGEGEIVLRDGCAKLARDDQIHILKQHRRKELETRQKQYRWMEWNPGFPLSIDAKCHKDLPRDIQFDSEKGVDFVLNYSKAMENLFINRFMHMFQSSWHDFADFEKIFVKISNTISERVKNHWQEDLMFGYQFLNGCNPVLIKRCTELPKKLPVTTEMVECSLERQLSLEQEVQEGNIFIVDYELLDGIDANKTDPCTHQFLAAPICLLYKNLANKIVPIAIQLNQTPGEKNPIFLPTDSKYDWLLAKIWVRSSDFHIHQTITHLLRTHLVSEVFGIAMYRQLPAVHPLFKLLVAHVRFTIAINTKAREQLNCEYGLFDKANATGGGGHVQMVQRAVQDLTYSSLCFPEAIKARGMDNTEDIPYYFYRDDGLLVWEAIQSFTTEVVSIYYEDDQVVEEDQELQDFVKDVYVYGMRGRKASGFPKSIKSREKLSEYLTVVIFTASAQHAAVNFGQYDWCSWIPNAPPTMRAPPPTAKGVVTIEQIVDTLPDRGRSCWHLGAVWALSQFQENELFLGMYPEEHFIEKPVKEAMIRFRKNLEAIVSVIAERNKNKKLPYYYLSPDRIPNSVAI
In words: Inhibition of 5-lipoxygenase from rat peritoneal neutrophils in vitro.

For experiment [10], the system named is Mus musculus. In words: Analgesic activity against acetic acid induced writhing test in mouse after peroral administration, treatment 6 hr before testing. The experiment is classed as functional. The following applies: po. The procedure, abridged: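 Groups of 10 female mice (20–22 g), fasted 7 h, dosed orally 6 h before ip injection of 0.2 mL 1% aqueous acetic acid. Stretching and writhing movements counted from minute 5 to 20 after irritant. ED50 evaluated graphically or by computerized least-squares curve fitting.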

Experiment [11] relates to Rattus norvegicus. Description: Ulcerogenic effect after oral administration (intestinal ulcer). It counts as functional. Put shortly: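 Nonfasted male rats (150–180 g) killed 24 h after oral dosing, and intestinal ulcers scored. Ulceration index = (mean degree × rats with ulcers / rats) × 100. ED100 (index 100) determined graphically.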
For experiment [12], the system named is Rattus norvegicus. In words: Ulcerogenic effect after oral administration (gastric ulcer). The experiment is classed as functional. Put shortly:
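Groups of eight female rats (120–150 g), fasted 24 h, dosed orally; killed 7 h later and stomachs scored. Ulceration index = (mean ulcer degree × rats with ulcers / number of rats) × 100, ulcers being scores above 0.5. ED100 (index 100, max 300) read graphically.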

Experiment [13] deals with Mus musculus. Description: Analgesic activity against acetic acid induced writhing test in mouse administered po at 50 mg/kg; IA=Inactive. It counts as functional, organism-based. Also on record: dose 50 mg/kg. The procedure, abridged:
as §2

Experiment [14] has as its system Rattus norvegicus. Description: Antiarthritis activity against adjuvant-induced arthritis in rats administered po at 10 mg/kg; IA= Inactive. The experiment is classed as functional, organism-based. Also on record: dose 10 mg/kg.
For experiment [15], the system named is Rattus norvegicus. In words: Antiinflammatory activity against carrageenan-induced foot edema in rat administered po at 100 mg/kg; IA=Inactive. The experiment is classed as functional, organism-based. The arrangement: dose 100 mg/kg.
The test system of experiment [16] is Rattus norvegicus. Description: Antiinflammatory activity against carrageenan-induced foot edema in rat after peroral administration of 300 mg/kg; IA=Inactive. The experiment is classed as functional, organism-based. The arrangement: dose 300 mg/kg.
The test system of experiment [17] is Rattus norvegicus. Description: Antiinflammatory activity against carrageenan-induced foot edema in rat after oral administration of 20 mg/kg; IA=Inactive. The experiment is classed as functional, organism-based. The arrangement: dose 20 mg/kg.
Where [18] appears, read: Rattus norvegicus, po, read-out: ED50.
[19] abbreviates: Mus musculus, po, read-out: ED50.

Structures are written as SMILES. Calls of active or inactive are those of the source. The calls are words filed in the database; no cut-off is given here.

For orientation: ED50 means the dose that gives a 50% effect, or the effect in half of the subjects. In general, IC50 refers to the midpoint of a concentration-inhibition curve. Higher therefore signals weaker potency.

As for `CCCCCCCCCCCC(=O)OC(CC)c1nc2c(C(F)(F)F)cccc2c(O)c1C(=O)Nc1nccs1` (configuration not stated), the ED50 in the experiment with Rattus norvegicus [1] (setting [18]) was > 5 mg/kg. Further, the ED50 result with Mus musculus [2] was “inactive”.

On to `CC(C)(C)C(O)c1nc2c(C(F)(F)F)cccc2c(O)c1C(=O)Nc1nccs1` (configuration not stated), for which the ED50 is 1.5 mg/kg in the experiment with Rattus norvegicus [1] (setting [18]) and 50 mg/kg with Mus musculus [4] (setting [19]). This molecule had an ED40 in the experiment on Rattus norvegicus [3] of 4 mg/kg.

Consider `O=C(Nc1nccs1)c1c(C(O)C2CCCCC2)nc2c(C(F)(F)F)cccc2c1O` (configuration not stated), for which the ED50 result in the experiment with Mus musculus [5] and in the experiment on Rattus norvegicus [6] was “inactive” in each case. Besides, the ED40 in the experiment with Rattus norvegicus [3] was > 100 mg/kg.

As for `CCC(=O)OC(CC)c1nc2c(C(F)(F)F)cccc2c(O)c1C(=O)Nc1nccs1` (stereo in doubt; 102), the ED50 in the experiment filed under Rattus norvegicus [7] stood at 0.7 mg/kg; in the experiment on Rattus norvegicus [1], 0.7 mg/kg; in the experiment on Mus musculus [10] it was 4.6 mg/kg; in the experiment on Mus musculus [4] it was 50 mg/kg. The concentration for half-maximal inhibition (IC50) against Cyclooxygenase was 2100 nM; in experiment [9], 3000 nM. Besides, the ED40 with Rattus norvegicus [8] turned out to be 4 mg/kg. Moreover, the ED100 with Rattus norvegicus [11] was >250 mg/kg; in the experiment with Rattus norvegicus [12] it was >300 mg/kg.

Take `Cc1cnc(NC(=O)c2cnc3c(C(F)(F)F)cccc3c2O)s1`: the ED50 result in the experiment on Mus musculus [13] was “inactive”.

With `O=C(Nc1nccs1)c1c(C(O)c2ccccc2)nc2c(C(F)(F)F)cccc2c1O` (configuration not stated), the ED50 entry in the experiment on Rattus norvegicus [14] and in the experiment on Mus musculus [5] was “inactive” each time. Moreover, in the experiment on Rattus norvegicus [15], the ED40 result was “inactive”.

As for `O=C(Nc1nccs1)c1cnc2cc(Cl)ccc2c1O`, the ED50 entry in the experiment with Rattus norvegicus [16] is “inactive”. In addition, the ED50 in the experiment with Mus musculus [4] (setting [19]) is > 100 mg/kg.

As to `Cc1cc(NC(=O)c2cnc3c(C(F)(F)F)cccc3c2O)no1`, the ED50 result in the experiment on Mus musculus [13] is “inactive”.

Consider `CN1C(C(=O)Nc2ccccn2)=C(O)c2ccccc2S1(=O)=O` [PIROXICAM], for which the ED50 in the experiment on Rattus norvegicus [1] (setting [18]) amounted to 0.8 mg/kg; in the experiment with Mus musculus [4] (setting [19]) it was 3.3 mg/kg. Moreover, the ED40 in the experiment with Rattus norvegicus [8] was determined as 8 mg/kg. Besides, the IC50 in experiment [9] was > 100000 nM. Moreover, the ED100 with Rattus norvegicus [11] was determined as 20 mg/kg; with Rattus norvegicus [12] it was 9 mg/kg.

Turning to `O=C(Nc1nccs1)c1c(Cc2ccccc2)nc2c(C(F)(F)F)cccc2c1O`, in the experiment with Rattus norvegicus [17], the ED50 result was “inactive”. For the same molecule, in the experiment with Mus musculus [4] (setting [19]), the ED50 turned out to be 40 mg/kg.

For `CCCCC(O)c1nc2c(C(F)(F)F)cccc2c(O)c1C(=O)Nc1nccs1` (configuration not stated), the ED50 was > 20 mg/kg in the experiment on Rattus norvegicus [1] (setting [18]) and ≥ 100 mg/kg in the experiment on Mus musculus [4] (setting [19]). The ED40 with Rattus norvegicus [3] was > 100 mg/kg.

As to `CCC(O)c1nc2c(C(F)(F)F)cccc2c(O)c1C(=O)Nc1nccs1` (stereo in doubt; 89), the ED50 was determined as 2 mg/kg in the experiment filed under Rattus norvegicus [7], 1.6 mg/kg with Rattus norvegicus [1] and 3 mg/kg with Mus musculus [4]. In addition, the concentration for half-maximal inhibition (IC50) at Cyclooxygenase is 200 nM; in experiment [9], 1100 nM. This molecule also registered an ED40 in the experiment on Rattus norvegicus [8] of 5 mg/kg. The molecule also had an ED100 in the experiment on Rattus norvegicus [12] of 12 mg/kg.
